Several values for one entry are separate records, joined by “and”; a condition that tells them apart may be missing. Equal entries are not always repeated.
What was measured:
Format in all cases: toxicity, cell-based
[1] = system: Fibroblast; experiment: Multiplex assay against human fibroblast
In short: (§1)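 Hoechst33342, BioTracker Green Microtubule Cytoskeleton Dye, MitoTracker Red and Annexin V Alexa Fluor 680 were added to live cells at seeding, and imaging on a CQ1 microscope at 37°C and 5% CO2 followed compound addition. Gating by CellPathfinder machine learning separated cells into Hoechst high-intensity objects or normal cells, then normal cells into healthy, pyknosed or fragmented nuclei, then pyknosed cells into mitotic or apoptotic. Per cents of healthy-nucleus cells are reported for the tubulin, mitochondrial-mass and membrane-permeability phenotypes.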

[2] = system: HEK-293T; experiment: Multiplex assay against HEK293T; details: human; in short: as §1
[3] = system: U2OS; experiment: Multiplex assay against U2OS; details: human; in short: as §1
[4] = 12 h, 1 µM, compound concentration 1 uM
[5] = 12 h, 10 µM, compound concentration 10 uM
[6] = 24 h, 1 µM, compound concentration 1 uM
[7] = 24 h, 10 µM, compound concentration 10 uM
[8] = 48 h, 1 µM, compound concentration 1 uM
[9] = 48 h, 10 µM, compound concentration 10 uM

Cc1nn(C)c2nc(NNC(=O)Nc3cc(Cl)nc(Cl)c3)cc(C(C)C)c12
Population Apoptotic (%) [1, 4]: 62% and 37%
Population Fragmented Nuclei (%) [1, 4]: 15% and 31%
Population Healthy Nuclei (%) [1, 4]: 68% and 53%
Population Hoechst High Intensity Objects (%) [1, 4]: 3% and 2%
Population Membrane Permeable-Phenotype (%) [1, 4]: 0%
Population Mitochondria Different-Phenotype (%) [1, 4]: 4% and 7%
Population Mitotic Cells (%) [1, 4]: 37% and 62%
Population Normal (%) [1, 4]: 96% and 97%
Population Pyknosed Nuclei (%) [1, 4]: 15%
Population Tubulin-Different-Phenotype (%) [1, 4]: 27% and 46%
Total Cell Count [1, 4]: 178 and 179
Population Apoptotic (%) [1, 5]: 53% and 21%
Population Fragmented Nuclei (%) [1, 5]: 12% and 33%
Population Healthy Nuclei (%) [1, 5]: 63% and 56%
Population Hoechst High Intensity Objects (%) [1, 5]: 3% and 7%
Population Membrane Permeable-Phenotype (%) [1, 5]: 2% and 5%
Population Mitochondria Different-Phenotype (%) [1, 5]: 15% and 6%
Population Mitotic Cells (%) [1, 5]: 46% and 78%
Population Normal (%) [1, 5]: 96% and 92%
Population Pyknosed Nuclei (%) [1, 5]: 23% and 10%
Population Tubulin-Different-Phenotype (%) [1, 5]: 89%
Total Cell Count [1, 5]: 139 and 140
Population Apoptotic (%) [1, 6]: 59% and 62%
Population Fragmented Nuclei (%) [1, 6]: 18% and 21%
Population Healthy Nuclei (%) [1, 6]: 68%
Population Hoechst High Intensity Objects (%) [1, 6]: 1% and 2%
Population Membrane Permeable-Phenotype (%) [1, 6]: 1% and 2%
Population Mitochondria Different-Phenotype (%) [1, 6]: 3% and 6%
Population Mitotic Cells (%) [1, 6]: 40% and 37%
Population Normal (%) [1, 6]: 98% and 97%
Population Pyknosed Nuclei (%) [1, 6]: 12% and 9%
Population Tubulin-Different-Phenotype (%) [1, 6]: 29% and 50%
Total Cell Count [1, 6]: 176 and 174
Population Apoptotic (%) [1, 7]: 52% and 25%
Population Fragmented Nuclei (%) [1, 7]: 12% and 28%
Population Healthy Nuclei (%) [1, 7]: 69% and 61%
Population Hoechst High Intensity Objects (%) [1, 7]: 4% and 8%
Population Membrane Permeable-Phenotype (%) [1, 7]: 1% and 0%
Population Mitotic Cells (%) [1, 7]: 47% and 75%
Population Normal (%) [1, 7]: 95% and 91%
Population Pyknosed Nuclei (%) [1, 7]: 18% and 9%
Population Tubulin-Different-Phenotype (%) [1, 7]: 95% and 89%
Total Cell Count [1, 7]: 130 and 132
Population Apoptotic (%) [1, 8]: 71% and 57%
Population Fragmented Nuclei (%) [1, 8]: 18% and 34%
Population Healthy Nuclei (%) [1, 8]: 73% and 62%
Population Hoechst High Intensity Objects (%) [1, 8]: 1% and 2%
Population Membrane Permeable-Phenotype (%) [1, 8]: 1% and 2%
Population Mitochondria Different-Phenotype (%) [1, 8]: 2%
Population Mitotic Cells (%) [1, 8]: 28% and 42%
Population Normal (%) [1, 8]: 98% and 97%
Population Pyknosed Nuclei (%) [1, 8]: 7% and 3%
Population Tubulin-Different-Phenotype (%) [1, 8]: 30% and 36%
Total Cell Count [1, 8]: 188 and 184
Population Apoptotic (%) [1, 9]: 93% and 62%
Population Fragmented Nuclei (%) [1, 9]: 16% and 38%
Population Healthy Nuclei (%) [1, 9]: 70% and 56%
Population Hoechst High Intensity Objects (%) [1, 9]: 8% and 3%
Population Membrane Permeable-Phenotype (%) [1, 9]: 2%
Population Normal (%) [1, 9]: 91% and 96%
Population Pyknosed Nuclei (%) [1, 9]: 13% and 5%
Population Tubulin-Different-Phenotype (%) [1, 9]: 96% and 85%
Total Cell Count [1, 9]: 129 and 155
Population Apoptotic (%) [2, 4]: 27% and 40%
Population Fragmented Nuclei (%) [2, 4]: 5%
Population Healthy Nuclei (%) [2, 4]: 77% and 81%
Population Hoechst High Intensity Objects (%) [2, 4]: 5% and 2%
Population Membrane Permeable-Phenotype (%) [2, 4]: 0%
Population Mitochondria Different-Phenotype (%) [2, 4]: 37% and 59%
Population Mitotic Cells (%) [2, 4]: 72% and 60%
Population Normal (%) [2, 4]: 94% and 97%
Population Pyknosed Nuclei (%) [2, 4]: 16% and 13%
Population Tubulin-Different-Phenotype (%) [2, 4]: 26% and 25%
Total Cell Count [2, 4]: 467 and 383
Population Apoptotic (%) [2, 5]: 55% and 46%
Population Fragmented Nuclei (%) [2, 5]: 5% and 4%
Population Healthy Nuclei (%) [2, 5]: 61% and 74%
Population Hoechst High Intensity Objects (%) [2, 5]: 12% and 3%
Population Membrane Permeable-Phenotype (%) [2, 5]: 1%
Population Mitochondria Different-Phenotype (%) [2, 5]: 79% and 84%
Population Mitotic Cells (%) [2, 5]: 44% and 53%
Population Normal (%) [2, 5]: 88% and 96%
Population Pyknosed Nuclei (%) [2, 5]: 32% and 21%
Population Tubulin-Different-Phenotype (%) [2, 5]: 80% and 75%
Total Cell Count [2, 5]: 300 and 396
Population Apoptotic (%) [2, 6]: 31%
Population Fragmented Nuclei (%) [2, 6]: 9% and 6%
Population Healthy Nuclei (%) [2, 6]: 78% and 82%
Population Hoechst High Intensity Objects (%) [2, 6]: 3% and 1%
Population Membrane Permeable-Phenotype (%) [2, 6]: 0%
Population Mitochondria Different-Phenotype (%) [2, 6]: 27% and 37%
Population Mitotic Cells (%) [2, 6]: 68%
Population Normal (%) [2, 6]: 96% and 98%
Population Pyknosed Nuclei (%) [2, 6]: 11%
Population Tubulin-Different-Phenotype (%) [2, 6]: 20% and 19%
Total Cell Count [2, 6]: 608 and 512
Population Apoptotic (%) [2, 7]: 59% and 55%
Population Fragmented Nuclei (%) [2, 7]: 10% and 5%
Population Healthy Nuclei (%) [2, 7]: 66% and 78%
Population Hoechst High Intensity Objects (%) [2, 7]: 5%
Population Membrane Permeable-Phenotype (%) [2, 7]: 0%
Population Mitochondria Different-Phenotype (%) [2, 7]: 78% and 80%
Population Mitotic Cells (%) [2, 7]: 40% and 44%
Population Normal (%) [2, 7]: 94% and 95%
Population Pyknosed Nuclei (%) [2, 7]: 22% and 16%
Population Tubulin-Different-Phenotype (%) [2, 7]: 74% and 69%
Total Cell Count [2, 7]: 321 and 440
Population Apoptotic (%) [2, 8]: 27% and 18%
Population Fragmented Nuclei (%) [2, 8]: 12% and 13%
Population Healthy Nuclei (%) [2, 8]: 78% and 81%
Population Hoechst High Intensity Objects (%) [2, 8]: 3% and 2%
Population Membrane Permeable-Phenotype (%) [2, 8]: 1%
Population Mitochondria Different-Phenotype (%) [2, 8]: 17% and 25%
Population Mitotic Cells (%) [2, 8]: 72% and 81%
Population Normal (%) [2, 8]: 96% and 97%
Population Pyknosed Nuclei (%) [2, 8]: 9% and 5%
Population Tubulin-Different-Phenotype (%) [2, 8]: 16% and 19%
Total Cell Count [2, 8]: 912 and 748
Population Apoptotic (%) [2, 9]: 62% and 45%
Population Fragmented Nuclei (%) [2, 9]: 9%
Population Healthy Nuclei (%) [2, 9]: 72% and 79%
Population Hoechst High Intensity Objects (%) [2, 9]: 3% and 4%
Population Membrane Permeable-Phenotype (%) [2, 9]: 0%
Population Mitochondria Different-Phenotype (%) [2, 9]: 82% and 71%
Population Mitotic Cells (%) [2, 9]: 37% and 55%
Population Normal (%) [2, 9]: 96% and 95%
Population Pyknosed Nuclei (%) [2, 9]: 18% and 10%
Population Tubulin-Different-Phenotype (%) [2, 9]: 78% and 63%
Total Cell Count [2, 9]: 387 and 593
Population Apoptotic (%) [3, 4]: 76% and 72%
Population Fragmented Nuclei (%) [3, 4]: 23% and 14%
Population Healthy Nuclei (%) [3, 4]: 66% and 76%
Population Hoechst High Intensity Objects (%) [3, 4]: 1% and 2%
Population Membrane Permeable-Phenotype (%) [3, 4]: 5% and 10%
Population Mitochondria Different-Phenotype (%) [3, 4]: 3% and 7%
Population Mitotic Cells (%) [3, 4]: 24% and 27%
Population Normal (%) [3, 4]: 98% and 97%
Population Pyknosed Nuclei (%) [3, 4]: 9% and 8%
Population Tubulin-Different-Phenotype (%) [3, 4]: 2% and 7%
Total Cell Count [3, 4]: 268 and 131
Population Apoptotic (%) [3, 5]: 77% and 47%
Population Fragmented Nuclei (%) [3, 5]: 21% and 15%
Population Healthy Nuclei (%) [3, 5]: 56% and 63%
Population Hoechst High Intensity Objects (%) [3, 5]: 7% and 4%
Population Membrane Permeable-Phenotype (%) [3, 5]: 75% and 57%
Population Mitochondria Different-Phenotype (%) [3, 5]: 46% and 63%
Population Mitotic Cells (%) [3, 5]: 22% and 52%
Population Normal (%) [3, 5]: 92% and 95%
Population Pyknosed Nuclei (%) [3, 5]: 21%
Population Tubulin-Different-Phenotype (%) [3, 5]: 80% and 77%
Total Cell Count [3, 5]: 222 and 104
Population Apoptotic (%) [3, 6]: 80% and 93%
Population Fragmented Nuclei (%) [3, 6]: 20% and 17%
Population Healthy Nuclei (%) [3, 6]: 71% and 73%
Population Hoechst High Intensity Objects (%) [3, 6]: 0% and 2%
Population Membrane Permeable-Phenotype (%) [3, 6]: 4% and 9%
Population Mitochondria Different-Phenotype (%) [3, 6]: 2% and 4%
Population Normal (%) [3, 6]: 99% and 97%
Population Pyknosed Nuclei (%) [3, 6]: 8% and 9%
Population Tubulin-Different-Phenotype (%) [3, 6]: 1% and 4%
Total Cell Count [3, 6]: 328 and 168
Population Apoptotic (%) [3, 7]: 78% and 69%
Population Fragmented Nuclei (%) [3, 7]: 19% and 16%
Population Healthy Nuclei (%) [3, 7]: 49% and 61%
Population Hoechst High Intensity Objects (%) [3, 7]: 5% and 2%
Population Membrane Permeable-Phenotype (%) [3, 7]: 69% and 42%
Population Mitochondria Different-Phenotype (%) [3, 7]: 58% and 51%
Population Mitotic Cells (%) [3, 7]: 21% and 30%
Population Normal (%) [3, 7]: 94% and 97%
Population Pyknosed Nuclei (%) [3, 7]: 31% and 21%
Population Tubulin-Different-Phenotype (%) [3, 7]: 77% and 57%
Total Cell Count [3, 7]: 218 and 110
Population Apoptotic (%) [3, 8]: 88% and 86%
Population Fragmented Nuclei (%) [3, 8]: 17% and 21%
Population Healthy Nuclei (%) [3, 8]: 75% and 65%
Population Hoechst High Intensity Objects (%) [3, 8]: 2% and 1%
Population Membrane Permeable-Phenotype (%) [3, 8]: 4% and 8%
Population Mitochondria Different-Phenotype (%) [3, 8]: 3% and 4%
Population Mitotic Cells (%) [3, 8]: 11% and 13%
Population Normal (%) [3, 8]: 97% and 98%
Population Pyknosed Nuclei (%) [3, 8]: 7% and 12%
Population Tubulin-Different-Phenotype (%) [3, 8]: 2% and 5%
Total Cell Count [3, 8]: 504 and 247
Population Apoptotic (%) [3, 9]: 83% and 80%
Population Fragmented Nuclei (%) [3, 9]: 24%
Population Healthy Nuclei (%) [3, 9]: 43% and 48%
Population Hoechst High Intensity Objects (%) [3, 9]: 9% and 6%
Population Membrane Permeable-Phenotype (%) [3, 9]: 51%
Population Mitochondria Different-Phenotype (%) [3, 9]: 46% and 63%
Population Mitotic Cells (%) [3, 9]: 16% and 20%
Population Normal (%) [3, 9]: 90% and 93%
Population Pyknosed Nuclei (%) [3, 9]: 32% and 27%
Population Tubulin-Different-Phenotype (%) [3, 9]: 49% and 57%
Total Cell Count [3, 9]: 244 and 115

From ChEMBL document CHEMBL5724801, “EUbOPEN Chemogenomics Library - Multiplex” (2024)
